High-throughput results: PubChem BioAssay, several laboratories
Most compounds without a hit are left out; they make up all but 2.2% or so of the library.
Hck-Nef inh – inhibitors of human Hck kinase activated by Nef. inhibition, % at 20 µM. P08631. Recombinant Hck-YEEI plus Nef, Z-Lyte FRET kinase assay. AID 463187. hit rate 0.68% among 220,000;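 active = Hck-Nef kinase inhibition above about 50%, limit read from the data; inactive = inhibition below that limit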;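 note: 0% = DMSO with Hck plus Nef and 100% = Hck alone without Nef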
PERK inhibitor – human PERK inhibition, primary cell-based screen. Q9NZJ5. CHO PERK-DD fusion, SEAP luminescence translation reporter. inhibition, % at 5.6 µM. hit rate 0.17% among 220,000;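 active = inhibition above the mean inhibition of all tested compounds plus 3 SD, set separately per screening campaign, cut at about 2.9% in these data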;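 note: PERK kinase domain activated by AP20187 dimerizer at 100 nM; 0% = DMSO with dimerizer and 100% = rapamycin at 8.4 µM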
Runt-CBFb FRET – Runt domain-CBFb interaction inhibition. Q01196+Q13951. Cerulean-Runt/Venus-CBFb FRET ratio 530/480, 1 h. inhibition, % at 20 µM. hit rate 0.46% among 220,000. AID 1496;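 active = inhibition over about 50% at 20 µM in the single-dose screen, limit read from the data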;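 note: 0% = DMSO wells and 100% = excess unlabeled CBFb competitor control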
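Buffer or medium: Tris pH 7.5 buffer with BSA. Assay system: Cerulean-labeled Runt domain protein. Amount: each fluorescent fusion protein 100 nM. Read-out basis: loss of energy transfer signal. Incubation: 1 h compound exposure, room temperature. Probe or stimulus: Venus-CBFb binding partner, 100 nM. Detection: FRET, excitation 422 nm, emission at 530 and 480 nm.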
RanGTP-Imp inh – disruptors of Ran-importin-beta complex formation – biochemical, FRET, CFP-Ran, YFP-importin-beta, homogeneous, primary screen; inhibition, % (concentration not given with the values); hit rate 1.1% among 300,000; cell-free CFP-Ran/YFP-importin-beta FRET ratio;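 active = more than half of the replicate wells show a fall in the fluorescence ratio signal beyond about 16%, limit read from the data, passing the limit was not always enough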;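 note: 0% = DMSO wells and 100% = Ran loaded with GDP instead of GTP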
eIF4E-4G inh – eIF4E/eIF4G interaction inhibition in translation initiation. P63073+Q04637. TR-FRET eIF4E-eIF4GI(517-606) binding, 2 h. inhibition, % at 21.7 µM. hit rate 0.37% among 220,000. AID 782;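 active = inhibition above about 30%, limit read from the data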;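 note: 0% = full FRET control wells and 100% = background wells lacking eIF4GI fragment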
Runt-SMMHC FRET – blocks binding of human RUNX1 Runt domain to CBFb-SMMHC. Q01196+Q13951. Cerulean-Runt/Venus-CBFb-SMMHC FRET ratio 530/480, 1 h. inhibition, % at 20 µM. hit rate 0.74% among 220,000;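 active = mean inhibition across duplicate retests at 20 µM reaching about 50%, limit read from the data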;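 note: 0% = DMSO wells and 100% = wells with excess untagged CBFb-SMMHC; inhibitors lower the FRET ratio by blocking Runt binding to CBFb-SMMHC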
Starred values were filed as active, the others as inactive; ? = inconclusive; nt = not tested or not shown; [ ] = another dose, or the depositor's remark.

SMILES	Hck-Nef inh	PERK inhibitor	Runt-CBFb FRET	RanGTP-Imp inh	eIF4E-4G inh	Runt-SMMHC FRET
CCN(Cc1ccccc1)c1ccc(/C=N/N=C(N)N)cc1	12	0	-3	38*	23	6
CC(C)(C)c1ccc(C(=O)Nc2cccc3c(=O)[nH][nH]c(=O)c23)cc1	-4	0	4	39*	2	78
O=C(O)C(=O)/C(=C\c1ccsc1)c1ccc2ccccc2n1	nt	nt	nt	20*	nt	nt
Cc1cccc2cc3c(NC(=O)C(C)C)nn(C)c3nc12	21	0	14	47*	1	22
CC(C)(C)NC(=O)CSc1nnc(C2CC2)n1-c1ccccc1	23	1	-1	52*	7	2
Cc1cccc(-n2c3nc(=O)[nH]c(=O)c-3cc3c(C)nn(-c4ccccc4)c32)c1C	23	1	17	3	10	31
Cc1ccnc(N=Cc2nc(-c3ccccc3Br)oc2O)c1	25	0	-1	2	-2	-5
COc1ccc(N2C3=[N+](CC2(C)O)c2ccccc2CC3)cc1 (stereo not drawn)	3	0	0	-5	8	5
CCCn1c(C)nc2c(c1=O)c1nc3ccccc3nc1n2CCC1=CCCCC1	5	-2	22	1	0	64*
Cc1nc2ccccc2n1-c1ccccc1	0	1	-4	-1	6	0
CN(C)c1nc(SCC(=O)Nc2ccccc2)nc(N2CCOCC2)n1	17	-1	0	-1	-3	-4
COc1ccc(NC(=O)c2nc[nH]c2C(=O)N2CCN(C(=O)OC(C)(C)C)CC2)cc1	30	nt	0	25*	-5	0
CCN(CC)C(=O)c1cc(-c2ccc(Br)cc2)on1	-1	1	1	-1	0	2
CCN(CC)c1ccc2c(Cl)cc(=O)oc2c1	66*	0	40	74*	4	-20
COC(=O)[C@@]1(Cc2ccccc2)[C@@H]2C(=CC(=O)[C@H]2CC(=O)C(=O)N(C)C)CN1C(=O)c1ccccc1	1	-1	-1	-4	1	2
CCOc1cc(C2C3=C(CCCC3=O)N(CCC(=O)O)C3=C2C(=O)CCC3)ccc1OS(=O)(=O)c1ccc(C)cc1	33	0	26	104*	0	nt
Cc1ccc(C)c(N2CCN(S(=O)(=O)c3ccc4c(c3)CCC(=O)N4)CC2)c1	0	0	104*	4	2	0
O=S(=O)(O)c1cc(O)c2c(O)c(N=Nc3cc(Cl)ccc3O)c(S(=O)(=O)O)cc2c1	nt	nt	nt	57*	nt	nt
O=C1C2C3C=CC(C3)C2C(=O)N1CCCCN1C(=O)C2C3C=CC(C3)C2C1=O (stereo not drawn)	-7	0	2	1	46*	-3
CC(=O)Nc1ccc(S(=O)(=O)NNC(=S)NCC2CCCO2)cc1 (stereo not drawn)	nt	nt	nt	7	nt	nt
CCN(CC)CCN1C2=C(C(=O)CC(C)(C)C2)C(c2cccc(F)c2)C2=C1CC(C)(C)CC2=O	37	0	83*	96*	0	86*
COc1cc(C(=S)N2CCOCC2)cc(OC)c1OS(=O)(=O)c1ccc(Cl)cc1	nt	nt	nt	-1	nt	nt
CC1(C)CC(=O)C(C=NCCN2CCN(C(=O)c3ccc(Br)cc3)CC2)=C(O)C1	-12	-1	0	8	1	2
CC(=O)OCC(=O)NCc1ccc2c(c1)OCO2	-1	0	87*	-6	0	68
CC1=C(CC(=O)c2ccc(Cl)cc2)C(=O)c2ccccc2C1=O	-1	2.9*	2	-3	0	2
SMILES	Hck-Nef inh	PERK inhibitor	Runt-CBFb FRET	RanGTP-Imp inh	eIF4E-4G inh	Runt-SMMHC FRET
COC(=O)Cc1c(C)c2ccc(OCC(=O)N3CCOCC3)cc2oc1=O	1	0	0	-1	1	4
CCN(CC)c1ccc2cc(-c3nc(-c4ccc(OC)cc4)cs3)c(=O)oc2c1	-10	0	20	nt	2	62*
N#C/C(=C\c1c(Oc2ccccc2Cl)nc2ccccn2c1=O)C(=O)NC1CCS(=O)(=O)C1 (stereo not drawn)	nt	nt	nt	91*	nt	nt
CC(=O)c1ccc(NC(=O)CSc2ccsc2[N+](=O)[O-])cc1	30	0	-5	-5	32*	-13
CCC12CN(C(=O)c3ccc(C)cc3)CC(CC)(CN(C(=O)c3ccc(C)cc3)C1)C2=O	-2	-1	0	3	7	2
N#CC1=C(N)SC(N)=C(C#N)C1Cc1ccccc1	1	0	22	62*	-2	49
COc1ccccc1N=c1oc2cc(O)ccc2cc1C(N)=O	140*	1	10	179*	-18	42
Nc1nc(SCc2nc(-c3ccccc3)no2)[nH]c(=O)c1-c1ccccc1	0	1	1	-3	1	1
O=C(CN(Cc1ccc(F)cc1)C(=O)CCC(=O)Nc1ccccn1)NCc1ccc(F)cc1	nt	nt	nt	0	nt	nt
Cc1ccc(-n2c3c(cc(C(=O)NC4CCSC4=O)c2=O)C(=O)CC(C)(C)C3)cc1 (stereo not drawn)	2	-1	-2	-4	5	3
CC(C)CC(=O)Nc1ccc2c(c1)nc(CCN1CCOCC1)n2C	nt	nt	nt	2	nt	nt
O=C(O)CCCC(=O)N1CCN(c2nc(-c3ccccc3)c3ccccc3n2)CC1	11	0	14	20*	0	14
CCc1ccc(/C=C2\CN(CC)Cc3c2nc2ccccc2c3C(=O)O)cc1	-1	0	-33	-1	-6	-215
CCN(CC)c1ccc2c(C)c(CN3CCOCC3)c(=O)oc2c1	102*	0	11	1	-7	41
CCC(C)c1c(O)nc(SCC(=O)N2CCCCC2)[nH]c1=O (stereo not drawn)	nt	nt	nt	-4	nt	nt
CN1CCN(Cc2c(O)c(Cl)cc3c(-c4ccccc4)cc(=O)oc23)CC1	6	-1	-2	0	2	39
CC1CCCCN1CCCNc1ccc(C(CC(N)=O)NC(=O)Cc2ccc(Cl)cc2)cc1[N+](=O)[O-] (stereo not drawn)	nt	nt	nt	-2	nt	nt
O=C(N/N=C/c1sc(N2CCOCC2)nc1-c1ccccc1)c1ccccc1Cl	-2	1	3	30*	-5	4
CSc1nsc(SCC(=O)Nc2ccc3c(c2)OCCO3)n1	0	3.1*	1	3	3	-3
CCSc1sccc1C1C(C#N)=C(N)N(c2cccnc2)C2=C1C(=O)CCC2 (stereo not drawn)	0	-1	45	?	-4	66*
CCN(C)c1ccc(/C=N\n2nnnc2N)cc1	54*	1	21	-1	2	54*
